In BindingDB's records for doi:10.1021/jm4003654 (Xavier University of Louisiana, 2013):

Key:
CYP2A6 = molecular target: T1, CYP2A6 (Homo sapiens, UniProt P11509); assay: Inhibition of CYP2A6 (unknown origin)-mediated coumarin 7-hydroxylation after 5 mins by spectrofluorimetric analysis; details: probe coumarin (7-hydroxylation)
T1 sequence (P11509 whole entry): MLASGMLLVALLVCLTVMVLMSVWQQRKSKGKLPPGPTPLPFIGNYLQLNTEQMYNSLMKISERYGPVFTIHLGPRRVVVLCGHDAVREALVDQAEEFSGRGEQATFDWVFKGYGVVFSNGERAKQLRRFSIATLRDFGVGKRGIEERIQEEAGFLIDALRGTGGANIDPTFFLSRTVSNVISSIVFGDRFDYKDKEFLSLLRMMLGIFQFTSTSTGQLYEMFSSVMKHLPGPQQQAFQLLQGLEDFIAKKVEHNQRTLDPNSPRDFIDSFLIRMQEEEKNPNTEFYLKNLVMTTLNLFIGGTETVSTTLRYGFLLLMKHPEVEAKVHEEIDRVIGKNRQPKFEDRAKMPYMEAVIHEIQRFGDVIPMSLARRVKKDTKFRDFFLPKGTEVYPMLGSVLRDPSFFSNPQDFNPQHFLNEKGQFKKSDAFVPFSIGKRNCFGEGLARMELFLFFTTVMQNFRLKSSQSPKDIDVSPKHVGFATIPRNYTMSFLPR
Procedure, shortened: (§1)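 Microsomal P450 (final 5 nM) in 0.1 M potassium phosphate pH 7.6 with MgCl2; resorufin ether or coumarin substrate final 5 μM from DMSO stock; inhibitor added in DMSO, DMSO alone for controls. Reaction started with NADPH regenerating system (NADP+, glucose 6-phosphate, G6P dehydrogenase) at 37 °C; product formation followed fluorimetrically as progress curves.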

[1] = molecular target: Cytochrome P450 2B1 (Rattus norvegicus) (UniProt P00176); assay: Inhibition of CYP2B1 (rat)-mediated depentylation of resorufin pentyl ether after 5 mins by spectrofluorimetric analysis
Cytochrome P450 1A1 = molecular target: T2, Cytochrome P450 1A1 (Homo sapiens, UniProt P04798); assay: Inhibition of CYP1A1 (unknown origin)-mediated deethylation of resorufin ethyl ether after 5 mins by spectrofluorimetric analysis; procedure, shortened: as §1
T2 sequence (P04798 whole entry): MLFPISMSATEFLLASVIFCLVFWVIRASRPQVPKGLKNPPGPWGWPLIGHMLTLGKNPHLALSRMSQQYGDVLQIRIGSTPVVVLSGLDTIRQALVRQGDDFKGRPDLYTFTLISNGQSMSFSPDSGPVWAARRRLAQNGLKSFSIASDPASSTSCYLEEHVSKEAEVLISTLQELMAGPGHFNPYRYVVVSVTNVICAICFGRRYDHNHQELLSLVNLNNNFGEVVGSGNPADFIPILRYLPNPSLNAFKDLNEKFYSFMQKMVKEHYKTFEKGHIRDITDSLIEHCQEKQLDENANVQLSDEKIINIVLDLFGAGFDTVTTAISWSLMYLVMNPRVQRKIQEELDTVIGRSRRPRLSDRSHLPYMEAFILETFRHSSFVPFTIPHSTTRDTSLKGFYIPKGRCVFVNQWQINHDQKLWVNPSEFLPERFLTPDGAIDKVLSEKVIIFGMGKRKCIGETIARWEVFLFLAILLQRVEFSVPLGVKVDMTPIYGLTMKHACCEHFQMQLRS

Chain of Cytochrome P450 2B1 (Rattus norvegicus) (P00176 whole entry, looked up): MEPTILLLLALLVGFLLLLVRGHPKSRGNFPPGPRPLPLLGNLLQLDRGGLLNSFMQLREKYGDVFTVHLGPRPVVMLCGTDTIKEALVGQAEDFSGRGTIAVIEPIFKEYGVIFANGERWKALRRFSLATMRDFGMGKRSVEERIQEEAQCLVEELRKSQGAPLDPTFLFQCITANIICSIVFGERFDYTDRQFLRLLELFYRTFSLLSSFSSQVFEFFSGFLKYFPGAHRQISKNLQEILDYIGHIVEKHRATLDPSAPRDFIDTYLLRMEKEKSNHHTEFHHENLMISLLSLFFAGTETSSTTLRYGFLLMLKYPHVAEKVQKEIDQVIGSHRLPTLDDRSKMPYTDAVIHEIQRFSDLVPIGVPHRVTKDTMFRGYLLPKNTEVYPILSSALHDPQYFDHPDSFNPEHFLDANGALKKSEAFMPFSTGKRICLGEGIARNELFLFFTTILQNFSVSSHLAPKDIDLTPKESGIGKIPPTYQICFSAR

IC50 at 5 min (CYP2A6) [µM]	IC50 [1] [µM]	IC50 (Cytochrome P450 1A1) [µM]	Compound
> 25	> 25	–	O=c1cccc2oc(-c3cccc4c3C=CCO4)cc(O)c1-2
–	–	4.03	O=c1cc(-c2ccccc2)oc2cccc(O)c12 [5-Hydroxy-2-phenyl-chromen-4-one]

More lines, now with the values behind:

Compound	IC50 at 5 min (CYP2A6) [µM]	IC50 [1] [µM]	IC50 (Cytochrome P450 1A1) [µM]
C#CCOc1ccc(-c2cc(O)c3c(=O)cccc-3o2)cc1	> 25	> 25	–
O=c1cccc2oc(-c3ccc4c(c3)OCC=C4)cc(O)c1-2	> 25	> 25	–
C#CCOc1cccc(-c2cc(O)c3c(=O)cccc-3o2)c1	> 25	4.08	–
O=c1cccc2oc(-c3ccc4c(c3)C=CCO4)cc(O)c1-2	> 25	> 25	–
